A selection: hits, their analogues and other compounds. The true share with any hit is near 3.3%.
PRMT1 FP inh: PRMT1 methyltransferase inhibitors, primary screen, biochemical, fluorescence polarization | Protein arginine N-methyltransferase 1 (Homo sapiens), Q99873 | recombinant PRMT1, activity-based probe fluorescence polarization | inhibition, % at 2.79 µM | 370,000 compounds, 1.3% hits | AID 652257, 2013;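 active means inhibition above about 21% made by adding two undisclosed values, limit read from the data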
rCAG binder: binders of r(CAG) RNA repeats, primary screen, biochemical, fluorescence; r(CAG) RNA repeat, TO-PRO-1 dye displacement fluorescence; inhibition, % at 3 µM; 370,000 compounds, 1.3% hits; AID 651821, 2012;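 active means inhibition above the plate cutoff, the mean of all test compounds on that plate plus 3 SD, cut at about 35% in these data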;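 further: 0% = DMSO alone and 100% = 100 µM mitoxantrone as full dye displacement; higher means more dye released from RNA so lower well fluorescence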
TCR CD3 inh: inhibitors of human TCR-CD3 interaction, primary screen, biochemical, fluorescence, TAMRA-labeled TCR probe; T-cell receptor (TCR); inhibition, % at 9.4 µM; 360,000 compounds, 0.37% hits; AID 651800, 2012; in the data active means inhibition above about 19%;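 further: recombinant mutant TCR 2C K166C tagged with TAMRA read by polarization; 0% = receptor in buffer alone and 100% = receptor with positive control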
ABHD4 inh: ABHD4 inhibitors, primary screen, biochemical, fluorescence polarization, mouse. (Lyso)-N-acylphosphatidylethanolamine lipase (Mus musculus), Q8VD66. purified mABHD4, FP-Rh probe fluorescence polarization. inhibition, % at 8.92 µM. 370,000 compounds, 0.54% hits;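 active means inhibition exceeding the mean over every tested compound plus 3 SD, cut at about 30% in these data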;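 further: 0% = plate median of compound wells and 100% = S159A mutant with DMSO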
Target sequence (Q8VD66 whole entry, looked up): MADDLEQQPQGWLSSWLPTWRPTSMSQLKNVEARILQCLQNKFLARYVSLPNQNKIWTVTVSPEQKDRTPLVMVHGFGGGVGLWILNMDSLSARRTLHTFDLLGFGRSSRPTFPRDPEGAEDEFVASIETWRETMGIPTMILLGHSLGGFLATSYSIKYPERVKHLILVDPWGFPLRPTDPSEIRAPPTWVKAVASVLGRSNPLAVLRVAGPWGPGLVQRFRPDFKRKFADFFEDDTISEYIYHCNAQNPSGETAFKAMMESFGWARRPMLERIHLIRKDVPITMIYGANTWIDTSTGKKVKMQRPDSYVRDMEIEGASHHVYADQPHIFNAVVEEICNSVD
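system = mouse ABHD4 enzyme, wild type | medium = HEPES pH 7.0, NaCl, Pluronic buffer | also added = FP-Rh probe | incubation = Enzyme–compound pre-incubation 45 min, then probe 60 min, both 25 °C | technique = fluorescence polarization, excitation 525 nm, emission 598 nm, BODIPY TMR filters | controls = S159A mutant high control, sample median low control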
SIAE primary: human SIAE inhibitors, primary screen, biochemical, fluorescence polarization, FP-Rh probe, 1536-well HTS; inhibition, % at 9.66 µM; 370,000 compounds, 0.69% hits; Sialate O-acetylesterase (Homo sapiens), Q9HAT2; SIAE FP-Rh probe binding;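 active means inhibition above a cutoff: mean of compounds within the control limits plus 3 SD of those, cut at about 17% in these data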;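 further: 0% = plate median of compound wells and 100% = probe without SIAE protein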
SIAE confirm: human SIAE inhibitors, retest, confirmation, biochemical, fluorescence polarization, FP-Rh probe, triplicate; shares compounds with SIAE primary; SIAE FP-Rh activity-based probe; inhibition, % at 9.66 µM; 2,300 compounds, 13% hits;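 active means mean inhibition of the replicates above the hit cutoff set in the primary screen, cut at about 17% in these data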;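 further: 0% = SIAE with DMSO and probe and 100% = probe without SIAE; inhibitors lower polarization as more probe stays unbound to SIAE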
* = called active by the depositor; / = not tested or not shown.

SMILES	PRMT1 FP inh	rCAG binder	TCR CD3 inh	ABHD4 inh	SIAE primary	SIAE confirm
O=C(COC(=O)C1CCN(S(=O)(=O)c2ccc3c(c2)OCCO3)CC1)Nc1cccc2ccccc12	-4	2	-2	0	18*	-1
CC1=C(C(=O)N(C(C)C)C(C)C)CC(CC(=O)NCc2cccs2)C(=O)N1CCCN1CCCC1=O (stereo unspecified)	5	-1	-6	5	21*	0
CCN(CC)C(=O)CC[C@H]1CC[C@]2(CCCN(C(=O)c3ccno3)C2)O1	2	1	/	3	1	/
Cc1ccc(NC(=O)COC(=O)CCc2ccccc2)c(Cl)c1	-1	0	-2	5	22*	2
Cc1cc(C)nc(SC2CC(=O)N(c3ccc(Br)cc3)C2=O)n1 (stereo unspecified)	4	-2	-6	-2	5	/
Cc1[nH]c2ccccc2c1CC(=O)Nc1ccc(Nc2ccncc2)cc1	-6	9	-1	3	34*	25*
Nc1ccn([C@@H]2O[C@H](C(=O)N[C@H](Cc3ccccc3)C(=O)N3CCC(F)(F)CC3)[C@@H](O)[C@H]2O)c(=O)n1	-2	1	3	5	45*	53*
O=C(CN1CCCc2ccccc21)NCc1ccccc1F	2	5	/	6	2	/
COC(=O)c1ccc(C)c(NC(=O)C(CCSC)NC(=O)c2cc(OC)c(OC)c(OC)c2)c1 (stereo unspecified)	-1	-3	4	-1	17*	-4
O=C(Cn1c(=O)oc2cc(S(=O)(=O)N3CCCCC3)ccc21)N1CCCCC1	2	-4	2	1	17*	5
COCc1nnc(NC(=O)C23CC4CC(CC(C4)C2)C3)s1	9	-8	-4	-8	18*	4
C/C(=N\Nc1cc(-c2ccccc2)nc(-c2ccccc2)n1)c1ccc(O)c(C)c1	2	29	-5	-39	19*	-12
CCCCNC(=O)C1CCCN1C(=O)Nc1cc(C)cc(C)c1 (stereo unspecified)	-1	4	/	0	1	/
CN(c1ccc(OCC(=O)OCC(=O)Nc2ccc([N+](=O)[O-])cc2)cc1)S(=O)(=O)c1cccs1	4	8	2	5	40*	26*
Cc1nnc(SCC(=O)Nc2ccccc2F)n1-c1ccc(F)cc1	-7	-4	-2	-3	12	/
O=C1CCC[C@H]2C[C@H](NCc3cccnc3)CC[C@]23CCCN13	-1	/	/	1	-1	/
CCn1c(-c2ccccc2)c[nH]c1=S	1	0	7	7	4	/
O=C(Cc1csc(NC(=O)c2ccc(F)cc2)n1)NO	-2	3	4	2	24*	17
Cc1cc(C)nc(NS(=O)(=O)c2ccc(NC(=O)CN3C(=O)C4CC=CCC4C3=O)cc2)n1 (stereo unspecified)	1	3	-8	-9	1	/
CC(OC(=O)C1CCN(S(=O)(=O)c2ccc(Cl)cc2)CC1)C(=O)NC1CCCCC1C (stereo unspecified)	-4	-10	4	2	19*	-2
Cc1ccc(C(=O)N/C(=C\c2cn(C)c3ccccc23)C(=O)OCCN(C)C)cc1	0	-2	0	-1	3	/
CCC(=O)N1CCc2cc(Br)c(S(=O)(=O)NCCCN(CC)Cc3ccccc3)cc21	-3	5	/	-1	1	/
Cc1cccc(N(CC(=O)N2CCCC2)S(=O)(=O)c2ccccc2)c1C	1	-8	-12	1	22*	0
CC(/C=C(\NC(=O)c1ccccc1)C(=O)N=Nc1c(O)[nH]c2ccc(C)cc12)=C\c1ccccc1	2	11	5	4	21*	9
COc1cc(NC(=O)[C@@H](Cc2ccccc2)NC(=O)[C@H]2O[C@@H](n3ccc(N)nc3=O)[C@H](O)[C@@H]2O)cc(OC)c1OC	4	1	3	-1	45*	46*
SMILES	PRMT1 FP inh	rCAG binder	TCR CD3 inh	ABHD4 inh	SIAE primary	SIAE confirm
O=c1ccccn1Cc1ccccc1F	1	0	0	-4	1	/
O=C(NC1CCCCN(Cc2ccc(Cl)cc2)C1=O)c1cccc([N+](=O)[O-])c1 (stereo unspecified)	6	4	/	-3	0	/
CC1CCc2onc(C(=O)NCc3ccco3)c2C1 (stereo unspecified)	-4	-3	7	3	21*	3
C/C(C=NNC(=O)CSc1nc2ccccc2n1Cc1ccccc1Cl)=C\c1ccccc1	-7	4	/	-7	-10	/
CCCc1nc2ccccc2c(C(=O)OCC(=O)NC2CC2)c1CC	-5	-1	1	-3	25*	4
CN(C)CCOC(=O)/C(=C/c1cn(C)c2ccccc12)NC(=O)c1ccccc1	-4	-6	2	-1	18*	3
O=C(CCCCn1c(=O)[nH]c2ccsc2c1=O)NCCc1ccccc1	-2	-6	10	3	3	/
CC1CCCN(c2nc3ccccc3nc2C(C#N)S(=O)(=O)c2cccs2)C1 (stereo unspecified)	4	20	-10	12	1	/
O=C(CN1C(=O)S/C(=C\c2ccc(C(=O)O)cc2)C1=O)Nc1ccccc1	4	0	-6	-7	0	/
CCOC(=O)[C@]12CCCCC/C=C\1N(CCc1ccc(Cl)cc1)C(=O)[C@H]2CC(=O)N1CCCC1	1	-1	/	0	-1	/
COC(=O)c1c(NS(C)(=O)=O)sc2c1CCCC2	2	5	-5	1	2	/
O=C(COc1ccc2ccccc2c1)NCC1CCCO1 (stereo unspecified)	-1	-2	1	-2	-5	/
O=C(Nc1cccc(C(F)(F)F)c1)O[C@@H]1CC[C@@]23CCCN2C(=O)CCC[C@H]3C1	-4	/	/	-4	-5	/
COC(=O)C1CN(CCO)CCS(=O)(=O)N1Cc1cn(Cc2cccc(Cl)c2)nn1 (stereo unspecified)	1	4	/	0	-1	/
Cc1cccc(C)c1NC(=O)c1cc(S(=O)(=O)N2CCOCC2)cn1C	-1	2	1	-5	19*	-1
CC(=O)Nc1ccc(S(=O)(=O)N2CCN(S(=O)(=O)c3ccc(NC(C)=O)cc3)CC2)cc1	-3	0	-6	3	0	/
O=C(NC(=S)Nc1ccc(Cl)c(C(=O)O)c1)c1ccco1	-3	0	-5	-4	-4	/
CCc1cccc2c(N=O)c(O)[nH]c12	1	2	2	-2	21*	15

Source: PubChem (The Scripps Research Institute Molecular Screening Center)
